In ChEMBL document CHEMBL4406880, “Design, synthesis, and bioactivity of dihydropyrimidine derivatives as kinesin spindle protein inhibitors” (Bioorg Med Chem, 2019):

Experiments:
Assay type in all cases: functional
EKVX = assay: Growth inhibition of human EKVX cells incubated for 48 hrs by sulforhodamine B assay
Outline: (§1)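 NCI-60 five-dose mode: five tenfold dilutions (0.01, 0.1, 1, 10, 100 µM) are applied for 48 h to cells in RPMI 1640 with 5% FBS at 37 °C. Endpoint is TCA fixation with sulforhodamine B read at 515 nm. % growth comes from the 0 h and control absorbances. GI50 is the concentration giving a 50% reduction in net cell growth.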

KM12 = assay: Growth inhibition of human KM12 cells incubated for 48 hrs by sulforhodamine B assay; conditions: KM12, 48 h
Outline: (§2)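 NCI-60 five-dose SRB assay in RPMI 1640 with 5% FBS, 37 °C, 5% CO2. Compound given at five tenfold dilutions, 0.01–100 µM, for 48 h. Adherent cells fixed with TCA, suspension cells with 16% final TCA. Bound SRB read at 515 nm and growth calculated against time-zero and untreated controls. GI50 taken from dose–response curves as the concentration giving a 50% decrease in net cell growth.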

UACC-257 = assay: Growth inhibition of human UACC257 cells incubated for 48 hrs by sulforhodamine B assay; conditions: UACC-257, 48 h
Outline: (§3)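 NCI-60 five-dose SRB assay. Cells were exposed for 48 h to tenfold dilutions of 0.01, 0.1, 1, 10 and 100 µM, in RPMI 1640 with 5% FBS. Plates fixed with TCA at the time of drug addition served as the time-zero reference. GI50 is the concentration giving a 50% reduction in net growth. TGI is total growth inhibition. LC50 is a net 50% loss of the initial cells.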

UACC-62 = assay: Growth inhibition of human UACC62 cells incubated for 48 hrs by sulforhodamine B assay; conditions: UACC-62, 48 h; outline: as §3
DU-145 = assay: Growth inhibition of human DU145 cells incubated for 48 hrs by sulforhodamine B assay; conditions: DU-145, 48 h; outline: as §1
MDA-MB-468 [1] = assay: Growth inhibition of human MDA-MB-468 cells incubated for 48 hrs by sulforhodamine B assay; conditions: MDA-MB-468, 48 h; outline: as §2
SNB-75 = assay: Cell cycle arrest in human SNB75 cells assessed as accumulation in S phase at 2 uM incubated for 24 hrs by propidium iodide based flow cytometry (reference value: 33.92 %)
Outline: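 SNB-75 cells were exposed to 2 µM for 24 h at 37 °C, 5% CO2, then washed with PBS and fixed in 70% ethanol on ice for 15 min. They were stained 1 h at room temperature with 50 µg/mL propidium iodide, 0.1 mg/mL RNase A and 0.05% Triton X-100. DNA content was read by flow cytometry to give the % of cells in pre-G1, G0/G1, S and G2/M.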

HCT-116 [2] = assay: Growth inhibition of human HCT116 cells assessed as cell viability at 100 uM incubated for 48 hrs by sulforhodamine B assay; conditions: HCT-116, 48 h, read-out: Activity
HCC 2998 = assay: Growth inhibition of human HCC2998 cells assessed as cell viability at 100 uM incubated for 48 hrs by sulforhodamine B assay; conditions: HCC 2998, 48 h, read-out: Activity
K562 = assay: Growth inhibition of human K562 cells assessed as cell viability at 100 uM incubated for 48 hrs by sulforhodamine B assay; conditions: K562, 48 h, read-out: Activity
MCF7 = assay: Growth inhibition of human MCF7 cells assessed as cell viability at 1 uM incubated for 48 hrs by sulforhodamine B assay; conditions: MCF7, 48 h, read-out: Activity
ACHN = assay: Growth inhibition of human ACHN cells assessed as cell viability at 1 uM incubated for 48 hrs by sulforhodamine B assay; conditions: read-out: Activity; outline: as §1
HT-29 = assay: Growth inhibition of human HT-29 cells assessed as cell viability at 1 uM incubated for 48 hrs by sulforhodamine B assay; conditions: HT-29, 48 h, read-out: Activity
HCT-116 [3] = assay: Growth inhibition of human HCT116 cells assessed as cell viability at 1 uM incubated for 48 hrs by sulforhodamine B assay; conditions: HCT-116, 48 h, read-out: Activity
MDA-MB-468 [4] = assay: Growth inhibition of human MDA-MB-468 cells assessed as cell viability at 0.1 uM incubated for 48 hrs by sulforhodamine B assay; conditions: MDA-MB-468, 48 h, read-out: Activity
BT-549 [5] = assay: Growth inhibition of human BT549 cells assessed as cell viability at 0.1 uM incubated for 48 hrs by sulforhodamine B assay; conditions: BT-549, 48 h, read-out: Activity
OVCAR-8 = assay: Growth inhibition of human OVCAR8 cells assessed as cell viability at 0.1 uM incubated for 48 hrs by sulforhodamine B assay; conditions: OVCAR-8, 48 h, read-out: Activity
HOP-62 [6] = assay: Growth inhibition of human HOP62 cells assessed as cell viability at 0.1 uM incubated for 48 hrs by sulforhodamine B assay; conditions: HOP-62, 48 h, read-out: Activity
BT-549 [7] = assay: Growth inhibition of human BT549 cells assessed as cell viability at 0.001 uM incubated for 48 hrs by sulforhodamine B assay relative to control; conditions: BT-549, 48 h, read-out: Activity
MDA-MB-435 = assay: Growth inhibition of human MDA-MB-435 cells assessed as cell viability at 0.001 uM incubated for 48 hrs by sulforhodamine B assay relative to control; conditions: MDA-MB-435, 48 h, read-out: Activity
M14 = assay: Growth inhibition of human M14 cells assessed as cell viability at 0.001 uM incubated for 48 hrs by sulforhodamine B assay relative to control; conditions: M14, 48 h, read-out: Activity
HOP-62 [8] = assay: Growth inhibition of human HOP62 cells assessed as cell viability at 0.001 uM incubated for 48 hrs by sulforhodamine B assay relative to control; conditions: HOP-62, 48 h, read-out: Activity
PC-3 = assay: Growth inhibition of human PC3 cells assessed as cell viability at 100 uM incubated for 48 hrs by sulforhodamine B assay; conditions: PC-3, 48 h, read-out: Activity
[9] = read-out: LC50 (the source's name)
[10] = read-out: pLC50 (the source's name) (converted)

## CC1=C(C(=O)OCc2ccccc2)C(c2ccc3c(c2)OCO3)n2c(nc3ccccc32)N1 (racemic)
EKVX; read-out: GI50
  GI50: 0.69 µM
EKVX; read-out: LC50
  LC50: > 100 µM
EKVX; read-out: TGI
  TGI: > 100 µM
EKVX; read-out: pGI50 (converted)
  GI50: 0.692 µM
EKVX; read-out: pLC50 (converted)
  LC50: > 100 µM
EKVX; read-out: pTGI
  TGI: > 100 µM
KM12; read-out: GI50
  GI50: 0.34 µM
KM12; read-out: LC50
  LC50: > 100 µM
KM12; read-out: TGI
  TGI: > 100 µM
KM12; read-out: pGI50 (converted)
  GI50: 0.339 µM
KM12; read-out: pLC50 (converted)
  LC50: > 100 µM
KM12; read-out: pTGI
  TGI: > 100 µM
UACC-257; read-out: GI50
  GI50: 0.98 µM
UACC-257; read-out: LC50
  LC50 (concentration killing 50% of the initial cells): > 100 µM
UACC-257; read-out: TGI
  TGI: > 100 µM
UACC-257; read-out: pGI50 (converted)
  GI50: 0.977 µM
UACC-257; read-out: pLC50 (converted)
  LC50 (concentration killing 50% of the initial cells): > 100 µM
UACC-257; read-out: pTGI
  TGI: > 100 µM
UACC-62; read-out: GI50
  GI50: 0.38 µM
UACC-62; [9]
  CC50: > 100 µM
UACC-62; read-out: TGI
  TGI: > 100 µM
UACC-62; read-out: pGI50 (converted)
  GI50: 0.38 µM
UACC-62; [10]
  CC50: > 100 µM
UACC-62; read-out: pTGI
  TGI: > 100 µM
DU-145; read-out: GI50
  GI50: 0.59 µM
DU-145; [9]
  CC50: > 100 µM
DU-145; read-out: TGI
  TGI: > 100 µM
DU-145; read-out: pGI50 (converted)
  GI50: 0.589 µM
DU-145; [10]
  CC50: > 100 µM
DU-145; read-out: pTGI
  TGI: > 100 µM
MDA-MB-468 [1]; read-out: GI50
  GI50: 0.27 µM
MDA-MB-468 [1]; [9]
  CC50: > 100 µM
MDA-MB-468 [1]; read-out: TGI
  TGI: > 100 µM
MDA-MB-468 [1]; read-out: pGI50 (converted)
  GI50: 0.269 µM
MDA-MB-468 [1]; [10]
  CC50: > 100 µM
MDA-MB-468 [1]; read-out: pTGI
  TGI: > 100 µM
SNB-75
  Activity: 27.89%
HCT-116 [2]
  viability at 100 µM: 18%
HCC 2998
  viability at 100 µM: 46%
K562
  viability at 100 µM: 26%
MCF7
  viability at 1 µM: 14%
ACHN
  viability at 1 µM: 39%
HT-29
  viability at 1 µM: 8%
HCT-116 [3]
  viability at 1 µM: 26%
MDA-MB-468 [4]
  viability at 0.1 µM: 94%
BT-549 [5]
  viability at 0.1 µM: 87%
OVCAR-8
  viability at 0.1 µM: 97%
HOP-62 [6]
  viability at 0.1 µM: 96%
BT-549 [7]
  viability at 0.001 µM: 95%
MDA-MB-435
  viability at 0.001 µM: 93%
M14
  viability at 0.001 µM: 93%
HOP-62 [8]
  viability at 0.001 µM: 91%
PC-3
  viability at 100 µM: 45%
